Bioassay records (PubChem)
ABCG2 inh = human ABCG2 inhibition, ABCB1 as counter-screen; IgMXP3 cells, JC-1 efflux, flow cytometry; inhibition, % at 6.6 µM; hit rate 0.1% among 190,000; AID 1325;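 active means inhibition above 80%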;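 further: 0% = DMSO and 100% = nicardipine control wells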
Target sequence (Q9UNQ0 whole entry, looked up): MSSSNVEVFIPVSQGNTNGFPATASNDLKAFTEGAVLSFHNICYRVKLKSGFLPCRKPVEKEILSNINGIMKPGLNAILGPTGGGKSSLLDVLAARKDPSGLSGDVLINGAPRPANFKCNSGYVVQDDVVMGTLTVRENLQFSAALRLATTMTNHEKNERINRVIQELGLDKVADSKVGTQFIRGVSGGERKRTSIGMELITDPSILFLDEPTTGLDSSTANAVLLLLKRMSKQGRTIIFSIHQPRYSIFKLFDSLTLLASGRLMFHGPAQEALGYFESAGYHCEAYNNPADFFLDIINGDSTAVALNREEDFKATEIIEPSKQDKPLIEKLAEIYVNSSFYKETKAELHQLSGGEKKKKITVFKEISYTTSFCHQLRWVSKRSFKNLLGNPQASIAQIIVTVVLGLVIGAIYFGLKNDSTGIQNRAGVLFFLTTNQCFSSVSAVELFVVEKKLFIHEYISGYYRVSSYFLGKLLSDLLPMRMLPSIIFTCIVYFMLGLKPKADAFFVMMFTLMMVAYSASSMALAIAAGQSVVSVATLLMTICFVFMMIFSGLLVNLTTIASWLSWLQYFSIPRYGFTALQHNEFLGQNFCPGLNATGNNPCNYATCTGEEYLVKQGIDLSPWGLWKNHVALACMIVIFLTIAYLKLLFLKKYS
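Test system: ABCG2 IgMXP3 and barcoded ABCB1 CCRF-Adr cell mix; Schedule: cells with compound and JC-1, 10 min at 25 °C, rotating, no wash; Technique: flow cytometry of retained JC-1 fluorescence; Measure: % inhibition of efflux relative to nicardipine and DMSO; Controls: nicardipine high and DMSO low controls.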
ROMK mod = human ROMK K+ channel modulation, primary screen | hit rate 2% among 130,000 | P48048 | Tet-inducible ROMK, thallium flux fluorescence; actives lie on both sides | B-score at 10 µM;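 active means signal ratio slope over the read window, or its plate-corrected B-score, at least 3 SD from the plate mean, either direction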;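 further: B-score of the F/F0 ratio slope over 7 to 12 s after thallium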
PMI activator = increases human mannose-6-phosphate isomerase activity; activation factor at 20 µM; hit rate 0.005% among 190,000; purified human PMI, coupled resazurin fluorescence, 20 min; hits give high values; 1 = vehicle control, 0 substrate-free wells; AID 1214;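 active means activation factor of 2 or more at 20 µM, relative to plate controls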
Cl transport mod = modulates chloride dependent transport by human KCC2; B-score of Tl+ flux slope (higher = more flux/activation; lower = inhibition) at 10 µM; KCC2 cells, thallium flux FluoZin-2 fluorescence; AID 1456; Q9H2X9; hit rate 2.2% among 190,000;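 active means thallium flux slope and its plate-corrected score both differing from the plate sample mean at a set confidence after two filtering rounds, in either direction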;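 further: slope of fluorescence scaled to starting intensity during 10 to 20 s after thallium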
ABCB1 inh = inhibitors of human ABCB1 transporter, ABCG2 counter-screen | CCRF-Adr cells, JC-1 efflux, flow cytometry | inhibition, % at 6.6 µM | hit rate 0.067% among 190,000; in the data active means inhibition above about 40%;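 further: 0% = vehicle and 100% = reference inhibitor; higher value means more JC-1 retained so stronger ABCB1 efflux block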
PMI act hi M6P = increases human PMI activity with near-saturating mannose 6-phosphate | activation factor at 20 µM | coupled PMI enzyme assay, resazurin fluorescence, 20 min; hits give high values; 1 = untreated enzyme, 0 = substrate-free blank | hit rate 0.34% among 190,000 | P34949;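 active means activation factor of 2 or more at 20 µM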
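test system = human PMI in coupled enzyme assay | medium = HEPES-buffered pH 7.4 with magnesium and detergent | also added = 1.0 mM mannose-6-phosphate substrate with 0.22 mM NADP+ | compound = 20 µM single dose | times = 20 min incubation at room temperature | measured by = resorufin fluorescence (Ex 544/Em 590 nm) from resazurin via diaphorase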
KCC2 secondary = KCC2 (human) modulation, secondary assay | shares compounds with Cl transport mod | HEK293-KCC2, thallium flux, FluoZin2 fluorescence; hits give high values | normalised thallium flux (F/F0 slope) at 10 µM | hit rate 15% among 3,700 | AID 1713;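 active means thallium flux slope above the same plate's solvent-only control mean plus 3 SD; inconclusive means the two replicate wells disagree; inactive means no significant difference from solvent-only control wells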
KCC2 bumet counter = bumetanide-insensitive thallium flux in KCC2 cells with ouabain, counter-screen | normalized thallium flux at 10 µM | hit rate 49% among 3,700 | shares compounds with Cl transport mod | AID 1714 | HEK293-KCC2 + bumetanide/ouabain, thallium flux FluoZin2; hits give high values;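 active means thallium entry rate above the same plate's blocked-transporter control wells by more than 3 SD; inconclusive means the two repeat wells disagree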;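 further: raw slope of fluorescence over initial fluorescence between 10 and 20 s after thallium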
KCC2 secondary2 = confirmation of human KCC2 transport modulators; shares compounds with Cl transport mod; HEK293-KCC2, thallium flux FluoZin2 fluorescence; actives lie on both sides; F/F0 rise rate, 10–20 s post-thallium; normalized thallium flux at 10 µM; hit rate 23% among 3,700; AID 1715;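 active means thallium flux slope more than 3 SD above or below the plate's solvent-only control mean, mostly below; inconclusive means the two repeat wells disagreed; inactive means no significant shift from solvent-only controls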;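 further: raw slope with 0.1% DMSO as baseline and bumetanide as block control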
HEK counter1 = acts in parental HEK cells, KCC2 counter-screen | shares compounds with Cl transport mod | HEK293 parental cells, thallium flux FluoZin2, ouabain; baseline-ratio fluorescence slope, 10–20 s after thallium | thallium flux rate (normalised fluorescence) at 10 µM | hit rate 46% among 3,700;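 active means thallium flux rate significantly above the same plate's solvent-only control wells, beyond their mean plus 3 SD; inconclusive means the two replicate wells gave conflicting results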
KCC2 retest ouab = confirmation of human KCC2 modulators with ouabain; raw Tl+ flux slope (below DMSO = inhibition, above = activation) at 10 µM; hit rate 48% among 3,700; HEK293-KCC2, thallium flux FluoZin2 fluorescence; bidirectional: low = inhibitor, high = activator; shares compounds with Cl transport mod;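 active means thallium flux slope beyond 3 SD from same-plate DMSO control mean in most replicates, usually higher, sometimes lower; inconclusive means repeat tests gave conflicting results; inactive means no significant difference from controls in most replicates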;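 further: slope of initial-normalized fluorescence between seconds 10 and 20 after thallium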
HEK293 Tl flux2 = counter-screen for KCC2 modulators: effect in parental HEK293 cells. shares compounds with Cl transport mod. thallium flux FluoZin-2 fluorescence slope. thallium flux slope at 10 µM. hit rate 33% among 3,700. AID 1718;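 active means thallium flux slope above the same plate's solvent-control mean plus 3 SD in both duplicate wells; inconclusive means duplicate wells that disagreed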;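 further: run without ouabain in cells lacking the KCC2 cotransporter; slope of fluorescence scaled to its starting value between 10 and 20 s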
* = called active by the depositor; ? = inconclusive; nt = no result shown. This is a sample that favours compounds with a hit; in the whole collection about 3.3% have one here.

SMILES	ABCG2 inh	ROMK mod	PMI activator	Cl transport mod	ABCB1 inh	PMI act hi M6P	KCC2 secondary	KCC2 bumet counter	KCC2 secondary2	HEK counter1	KCC2 retest ouab	HEK293 Tl flux2
CN(NS(=O)(=O)c1ccc(Cl)cc1)c1nc(C(F)(F)F)nc2ccccc12	1	nt	1.1	-2.9*	0	1	0.0065	0.0055	0.029	?	0.018	0.01
CC1=NN(C(=O)Cc2ccccc2)C(O)(c2cccnc2)C1 (centres undefined)	0	nt	0.9	nt	0	0.9	nt	nt	nt	nt	nt	nt
O=C(OCc1ccccn1)c1ccc(COc2ccccc2Cl)o1	10	nt	0.9	-5.9*	0	1	0.0058	0.0047	0.025*	0.0069	0.013*	0.0089
COc1ccc(C([O-])=Nc2ccc[n+](-c3nc4ccccc4nc3NS(=O)(=O)c3ccccc3)c2)cc1	nt	nt	nt	-1.1	nt	nt	nt	nt	nt	nt	nt	nt
CN(C)C(=O)C1C2NC(=S)N(c3cccc(Cl)c3)C1(C)Oc1ccc(Cl)cc12 (centres undefined)	-1	-2.1	1.2	1.4	0	1.1	nt	nt	nt	nt	nt	nt
COc1ccccc1N(C(=O)CNS(=O)(=O)c1ccccc1)C(C(=O)NCc1ccco1)C(C)C (centres undefined)	17	nt	1.1	0.48	1	1	nt	nt	nt	nt	nt	nt
CCOC(=O)c1ccc(NC(=O)CCOc2ccc(OC)cc2)cc1	5	0.58	1	nt	1	1.1	0.0058	0.0047	0.03	0.0072	0.018	0.011
O=C(c1ccc(COc2ccccc2Cl)o1)N1CCCC1	4	-0.01	0.8	-3	0	0.9	nt	nt	nt	nt	nt	nt
Cc1ccc(-n2c(C)cc(/C=c3/sc4nc5ccccc5n4c3=O)c2C)cc1	-2	0.73	0.8	0.45	-1	1.1	nt	nt	nt	nt	nt	nt
COc1cc(CO)cc(Br)c1OCC(=O)Nc1cccc2ccccc12	10	-0.9	1	0.28	1	0.9	nt	nt	nt	nt	nt	nt
O=C(NC(=S)N1CCN(C/C=C/c2ccccc2)CC1)c1ccco1	31	-0.4	0.8	4.2*	1	0.8	0.0055	0.015*	0.033	0.014*	?	0.016*
CCOCCCNc1nc2c(C)cccn2c(=O)c1/C=C1\SC(=S)N(C(C)CC)C1=O (centres undefined)	nt	nt	nt	-2.1	nt	nt	nt	nt	nt	nt	nt	nt
N=c1n(CC(=O)c2cccc([N+](=O)[O-])c2)c2ccccc2n1Cc1ccccc1	9	nt	1.1	1.3	1	1.1	nt	nt	nt	nt	nt	nt
Cc1onc(-c2ccccc2)c1C(=O)Nc1sc2c(c1C#N)CCC2	1	nt	1	-0.24	0	1.2	nt	nt	nt	nt	nt	nt
Cc1ccc(NNC(=O)c2cc(C(C)(C)C)nn2Cc2ccccc2)cc1	nt	nt	nt	-1.2	nt	nt	nt	nt	nt	nt	nt	nt
Cc1nccc(-c2cccc(N/N=C(\C#N)C(=O)c3ccccc3)c2)n1	nt	nt	nt	-5.1*	nt	nt	?	0.036*	0.031	0.015*	0.025	0.011*
COc1ccc2[nH]c(C(=O)O)c(NS(=O)(=O)c3ccc(OC)c(OC)c3)c2c1	1	1.3	0.9	nt	0	1.1	nt	nt	nt	nt	nt	nt
CCOc1cc(-c2noc(CCCC(N)=O)n2)cc(Br)c1OC	7	0.53	0.8	4.5*	-1	0.8	0.0073	?	0.028	0.0074	0.019	0.01
Cc1ccccc1-n1nnnc1SC(C)C(=O)NC1CCCc2ccccc21 (centres undefined)	1	nt	1	-3.5*	1	1	0.0063	0.0045	0.034	0.0037	0.017*	0.011
Cn1nnc(C(O)CNCc2cccs2)n1 (centres undefined)	0	-0.072	1	0.2	0	1	nt	nt	nt	nt	nt	nt
Cc1ccc(S(=O)(=O)/N=C2/C=C(Sc3ncn[nH]3)C(=O)c3ccccc32)cc1	-3	nt	0	-0.95	0	0.1	nt	nt	nt	nt	nt	nt
CN1C/C(=C\c2ccc(N3CCOCC3)cc2)C(=O)/C(=C/c2ccc(N3CCOCC3)cc2)C1	1	nt	1	-9.2*	0	0.8	0.0028*	-0.0007*	0.017*	0.0056*	0.0075*	?
CN1CCC(N(C)C(=S)NC(=O)c2cc(-c3cccc(Br)c3)nc3ccccc23)CC1	-15	nt	0.9	16*	-2	0.9	0.0048	0.015*	0.035	0.012*	?	0.014*
CC(C)(C)c1ccc(OCCCNCc2ccccc2)cc1	4	-0.91	0.9	-2	2	1	nt	nt	nt	nt	nt	nt
CC1CCCCN1S(=O)(=O)c1ccc(C(=O)Nc2sccc2C(N)=O)cc1 (centres undefined)	3	nt	0.9	-3.9*	1	0.9	0.0057	0.0051	0.029	0.0079	0.018	0.012
SMILES	ABCG2 inh	ROMK mod	PMI activator	Cl transport mod	ABCB1 inh	PMI act hi M6P	KCC2 secondary	KCC2 bumet counter	KCC2 secondary2	HEK counter1	KCC2 retest ouab	HEK293 Tl flux2
Cc1ccc(-c2nc(CSCC(=O)N3CCCC3)c(C)o2)cc1	16	0.02	0.9	nt	1	0.9	nt	nt	nt	nt	nt	nt
Nc1cc(S(=O)(=O)Nc2cc(Cl)ccc2Cl)ccc1N1CCCC1	nt	nt	nt	-0.39	nt	nt	nt	nt	nt	nt	nt	nt
CC(C)C(NC(=O)CSCc1ccc([N+](=O)[O-])cc1)C(C)C	11	nt	1.1	-0.47	1	1.1	nt	nt	nt	nt	nt	nt
CCC(Cc1ccccc1)NC(=O)CN(C)S(=O)(=O)c1ccc2c(c1)c(=O)n(C)c(=O)n2C (centres undefined)	3	nt	1.1	nt	1	1	0.0068	0.005	0.024*	0.0082	?	0.012
Cc1ccc(CNC(=O)c2cc(COc3c(F)cccc3F)on2)s1	2	0.12	0.8	nt	0	0.8	0.0068	0.0064	0.033	0.0037	0.015*	0.011
COc1ccc(-c2cc(=Nc3ccc(C(=O)O)cc3)c3cc(C)ccc3o2)cc1	14	0.25	1.1	-4	0	1	nt	nt	nt	nt	nt	nt
COCC(C)n1c(C)cc(C(=O)CSc2ccc(NC(C)=O)cc2)c1C (centres undefined)	2	-0.84	1	-5.8*	1	1.1	0.0082	0.0056	0.035	0.0079	0.02	0.012
O=C(Cn1cnc2c(nnn2Cc2ccc(F)cc2)c1=O)N1CCN(c2ccccc2)CC1	3	-1.4	0.9	nt	1	1	0.0068	0.0044	0.024*	0.0076	?	0.011
CCn1c(O)c(/C=N/N=C2CCCC2)c2ccc(C3=NNC(=O)CC3)cc21	1	0.52	1	nt	0	1	nt	nt	nt	nt	nt	nt
NNc1nc2sc3c(c2c(=O)n1Cc1ccccc1)CCC3	nt	-1.1	nt	4.1*	nt	nt	0.012	0.017*	0.037	?	?	0.012
